Measurements pooled from the literature.
Lines come from different studies, so protocols differ. pKd: −log10 of the molar value.
Observed: binding
CREBBP bromodomain: CREB-binding protein, bromodomain (CREBBP, Homo sapiens, UniProt Q92793)
tspO: tspO (Cereibacter sphaeroides, UniProt Q9RFC8)
PIK3CG: Phosphatidylinositol 4,5-bisphosphate 3-kinase catalytic subunit gamma isoform (PIK3CG, Homo sapiens, UniProt P48736)

`Cn1cc(C(=O)Nc2cccc(C(=O)O)c2)ccc1=O` gave a pKd of 5.39 (CREBBP bromodomain; competition with immobilised ligand).
`Nc1nc2c(ncn2[C@@H]2O[C@H](COP(=O)(O)OP(=O)(O)O)[C@@H](OP(=O)(O)OP(=O)(O)O)[C@H]2O)c(=O)[nH]1` gave a pKd of 4.28 (gpmA (Escherichia coli, UniProt P62707); ITC).
With `Cc1cc2nc3c(=O)[nH]c(=O)nc-3n(C[C@H](O)[C@H](O)[C@H](O)CO)c2cc1C` the pKd was 6.90 (Riboflavin-binding protein (Gallus gallus, UniProt P02752); ITC).
The pKd of `OC[C@H]1OC(O)[C@H](O)[C@@H](O)[C@@H]1O` (stereo partly drawn) is reported as 5.49 (Nucleolar RNA helicase 2 (Homo sapiens, UniProt Q9NR30); MST).
`C=CC1=C(C)C2=Cc3c(C=C)c(C)c4[n]3[Fe]([Cl])[n]3c(c(C)c(CCC(=O)O)c3=CC3=NC(=C4)C(C)=C3CCC(=O)O)=CC1=N2` has a pKd of 6.05 (tspO; fluorescence).
For `CCOc1cc(-c2nncn2C)ccc1Nc1ncc2cc(C)nc(NCC(C)(C)C)c2n1`, the pKd was less than 5.00 (Mitogen-activated protein kinase kinase kinase 15 (MAP3K15, Homo sapiens, UniProt Q6ZN16); competition with immobilised ligand).
`Cc1cc(/N=N/c2ccc(S(=O)(=O)O)cc2)ccc1O` has a pKd of 4.12 (CREBBP bromodomain; fluorescence).
With `C=CC(=O)N1CCC(C(=O)NCC(=O)N2CCN(c3nc(-c4cnc(N)nc4C(F)F)nc(N4CCOCC4)n3)CC2)CC1` the pKd was 8.80 (PIK3CG; competition with immobilised ligand).
With `C=CC1=C(C)c2cc3[nH]c(cc4nc(cc5[nH]c(cc1n2)c(C)c5CCC(=O)O)C(CCC(=O)O)=C4C)c(C)c3C=C` the pKd was 6.05 (tspO; fluorescence).
`CCC(=O)N1CCC(C(=O)N(C)CC(=O)N2CCN(c3nc(-c4cnc(N)nc4C(F)F)nc(N4CCOCC4)n3)CC2)CC1` has a pKd of 7.80 (PIK3CG; competition with immobilised ligand).
`CC1=C(/C=C/C(C)=C/C=C/C(C)=C/C=O)C(C)(C)CCC1` has a pKd of 6.98 (Cellular retinoic acid-binding protein 2 (CRABP2, Homo sapiens, UniProt P29373, L122E/R133K); fluorescence).
For `Cc1cc(/N=N/c2ccc(S(=O)(=O)O)cc2)cc(C)c1O`, the pKd was 4.36 (CREBBP bromodomain; fluorescence).
